Measurements from ChEMBL document CHEMBL1155769 (Antimicrob Agents Chemother, 2007).
The source made the active and inactive calls. The calls are words filed in the database; no cut-off is given here.

Key:
[1] = Toxicity against human erythrocytes assessed as potentiation of heme-induced hemolysis at 10 uM in presence of heme; format: cell-based; details: erythrocyte
Procedure, shortened: (§1)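 Washed fresh human erythrocytes (0.5% in PBS, pH 7.4) were used. Heme, either 0–20 µM with 10 µM drug or 10 µM with various drug concentrations, was preincubated 10 min in PBS, then cells were added. Plates were shaken 2 h at 37°C and read at 630 nm. Percent hemolysis was calculated relative to a cells-only control. Error bars are SD.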

[2] = Inhibition of beta-hematin formation after 16 hrs
[3] = Binding affinity to heme in HEPES buffer at pH 7.4 upto 60 uM after 30 mins by Jobs plot
[4] = Binding affinity to heme in phosphate buffer at pH 7.4 by Hills plot
Plasmodium falciparum = assay: Antimalarial activity against chloroquine-sensitive Plasmodium falciparum D6 infected in human erythrocytes after 48 hrs; format: functional, organism-based; details: D6, 48 h
Procedure, shortened: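 Human erythrocytes infected with chloroquine-sensitive P. falciparum clone D6, mainly rings, at 4% parasitemia and 5% hematocrit. Cultured in RPMI 1640 with 10% human AB serum, with serial drug dilutions in triplicate. Incubated 48 h at 37°C in a candle jar. Parasitized cells per 10,000 counted on Giemsa-stained thin smears. Inhibition vs drug-free control was plotted, and IC50 (µM) read graphically.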

[5] = Toxicity against human erythrocytes assessed as heme-induced hemolysis up to 30 uM in absence of heme; format: cell-based; details: erythrocyte
Procedure, shortened: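 Fresh heparinized human donor erythrocytes, washed six times in PBS, pH 7.4, used as a 0.5% suspension. Drugs up to 30 µM without heme were tested. Hemolysis was followed by turbidity at 630 nm, with a cells-only well taken as 0% hemolysis.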

[6] = Binding affinity to heme in HEPES buffer at pH 7.4 upto 20 uM after 30 mins by Jobs plot
Procedure, shortened: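 Continuous-variation (Job's) method: drug and heme mixed in 40% DMSO buffered with 20 mM HEPES, pH 7.4, at a constant combined final concentration of 10 µM. Mixtures were held 30 min at room temperature (25°C). Differential absorbance at 400 nm was taken as the mixture absorbance minus the summed heme and drug absorbances. Three independent experiments, mean ± SEM.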

[7] = Binding affinity to heme in HEPES buffer at pH 7.4 after 30 mins by Jobs plot
Procedure, shortened: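 Continuous-variation (Job's) plot: drug–heme mixtures in 40% DMSO buffered with 20 mM HEPES, pH 7.4, total heme plus drug held at 10 µM. Incubated 30 min at room temperature (25°C). Differential absorbance at 400 nm was taken as mixture minus summed heme and drug absorbance. Mean ± SEM of three independent experiments.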

[8] = Toxicity against human erythrocytes assessed as potentiation of heme-induced hemolysis in presence of variable concentration of heme; format: cell-based; details: erythrocyte; procedure, shortened: as §1

IC50 [2] [µM]	Activity [3]	Ka [4] [×10⁵ /M]	IC50 (Plasmodium falciparum) [µM]	Activity [6]	Activity [7]	Activity [4]	SMILES	Activity [1]	Activity [5]	Activity [8]
2.9	Active	0.61	0.1				COc1cc(NC(C)CCCN)c2nc(C(C)(C)C)ccc2c1 (centres undefined)	Dose-dependent effect	Not Active	
				Active			CCN(CC)CCCC(C)Nc1ccnc2cc(Cl)ccc12 (centres undefined) [CHLOROQUINE]	Dose-dependent effect	Not Active	
					inactive	inactive	COc1cc(NC(C)CCCN)c2ncccc2c1 (centres undefined) [PRIMAQUINE]	Not Active	Not Active	Not Active
